Reference: ChEMBL document CHEMBL5257027 (Eur J Med Chem, 2016)
Each block holds one molecule with its values, some of them ahead of it.

What was measured:
K562 [1] = experiment: Antiproliferative activity against human K562 cells assessed as reduction in cell growth; type: functional
Outline: (§1)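 NCI five-dose testing across the 58-line panel gives GI50, TGI and LC50 for each line. Subpanel lines report mean GI50 for each of the nine cancer types.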

HCT-15 [2] = experiment: Antiproliferative activity against human HCT-15 cells assessed as reduction in cell growth; type: functional; outline: as §1
MDA-MB-468 [3] = experiment: Antiproliferative activity against human MDA-MB-468 cells assessed as reduction in cell growth; type: functional; outline: as §1
COLO 205 [4] = experiment: Antiproliferative activity against human COLO 205 cells assessed as reduction in cell growth; type: functional; outline: as §1
PC-3 [5] = experiment: Antiproliferative activity against human PC-3 cells assessed as reduction in cell growth; type: functional; outline: as §1
NCI/ADR-RES [6] = experiment: Antiproliferative activity against human NCI/ADR-RES cells assessed as reduction in cell growth; type: functional; outline: as §1
RXF 393 [7] = experiment: Antiproliferative activity against human RXF 393 cells assessed as reduction in cell growth; type: functional; outline: as §1
SK-MEL-5 [8] = experiment: Antiproliferative activity against human SK-MEL-5 cells assessed as reduction in cell growth; type: functional; outline: as §1
SNB-75 [9] = experiment: Antiproliferative activity against human SNB-75 cells assessed as reduction in cell growth; type: functional; outline: as §1
HOP-92 [10] = experiment: Antiproliferative activity against human HOP-92 cells assessed as reduction in cell growth; type: functional; outline: as §1
[11] = target: Tyrosine-protein kinase ABL1 (Homo sapiens) (UniProt P00519); experiment: Inhibition of ABL (unknown origin) at 10 uM using […] as substrate incubated for 40 mins in presence of [gamma33P]ATP by scintillation counting based hotspot kinase assay relative to control
PC-3 [12] = experiment: Cytotoxicity against human PC-3 cells; type: functional
Outline: (§2)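 Run in the US NCI 58-cell-line screen covering nine cancer types (leukemia, NSCLC, colon, CNS, melanoma, ovarian, renal, prostate, breast). Five-dose mode gave GI50, TGI and LC50 values for each cell line. In the single-dose pre-screen, % inhibition was taken as 100 minus growth percentage.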

[13] = tested on: Panel leukemia (Carcinoma cell lines); experiment: Antiproliferative activity against human Panel leukemia (5 Carcinoma cell lines) assessed as reduction in mean cell growth; type: functional; outline: as §1
[14] = target: Serine/threonine-protein kinase B-raf (Homo sapiens) (UniProt P15056); experiment: Inhibition of B-RAF (unknown origin) at 10 uM using […] as substrate incubated for 40 mins in presence of [gamma33P]ATP by scintillation counting based hotspot kinase assay relative to control
[15] = tested on: Serine/threonine-protein kinase B-raf (Homo sapiens), P15056 [V600E]; experiment: Inhibition of B-RAF V600E mutant (unknown origin) at 10 uM using […] as substrate incubated for 40 mins in presence of [gamma33P]ATP by scintillation counting based hotspot kinase assay relative to control
[16] = Antiproliferative activity against human Panel NCI-58 (58 Carcinoma cell lines) assessed as reduction in mean cell growth at 10 uM; type: functional; design: scale not given: the % may be the effect or the level left
Outline: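 NCI 58-cell-line screen covering leukemia, NSCLC, colon, CNS, melanoma, ovarian, renal, prostate and breast lines. Compounds given once at […] (micromolar per the line). Percent inhibition taken as 100 minus growth percent. Panel line reports the mean over all 58 lines.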

[17] = tested on: Panel ovarian (Carcinoma cell lines); experiment: Antiproliferative activity against human Panel ovarian (7 Carcinoma cell lines) assessed as reduction in mean cell growth; type: functional; outline: as §1
[18] = tested on: Panel prostate (Carcinoma cell lines); experiment: Antiproliferative activity against human Panel prostate (2 Carcinoma cell lines) assessed as reduction in mean cell growth; type: functional; outline: as §1
[19] = target: Epidermal growth factor receptor (Homo sapiens) (UniProt P00533); experiment: Inhibition of EGFR (unknown origin) at 10 uM using […] as substrate incubated for 40 mins in presence of [gamma33P]ATP by scintillation counting based hotspot kinase assay relative to control
[20] = target: RAF proto-oncogene serine/threonine-protein kinase (Homo sapiens, UniProt P04049); experiment: Inhibition of RAF1 (unknown origin) at 10 uM using […] as substrate incubated for 40 mins in presence of [gamma33P]ATP by scintillation counting based hotspot kinase assay relative to control
HOP-92 [21] = experiment: Cytotoxicity against human HOP-92 cells; type: functional; outline: as §2
RXF 393 [22] = experiment: Cytotoxicity against human RXF 393 cells; type: functional; outline: as §2
COLO 205 [23] = experiment: Antiproliferative activity against human COLO 205 cells assessed as total growth inhibition; type: functional; outline: as §1
[24] = tested on: Panel melanoma (Carcinoma cell lines); experiment: Antiproliferative activity against human Panel melanoma (9 Carcinoma cell lines) assessed as reduction in mean cell growth; type: functional; outline: as §1
Homo sapiens = species on record: Homo sapiens; experiment: Inhibition of ABL […] mutant (unknown origin) at 10 uM using […] as substrate incubated for 40 mins in presence of [gamma33P]ATP by scintillation counting based hotspot kinase assay relative to control
SNB-75 [25] = experiment: Antiproliferative activity against human SNB-75 cells assessed as total growth inhibition; type: functional; outline: as §1
NCI/ADR-RES [26] = experiment: Cytotoxicity against human NCI/ADR-RES cells; type: functional; outline: as §2
PC-3 [27] = experiment: Antiproliferative activity against human PC-3 cells assessed as total growth inhibition; type: functional; outline: as §1
SNB-75 [28] = experiment: Cytotoxicity against human SNB-75 cells; type: functional; conditions: read-out: LC50 (the source's name); outline: as §2
HCT-15 [29] = experiment: Antiproliferative activity against human HCT-15 cells assessed as total growth inhibition; type: functional; outline: as §1
K562 [30] = experiment: Cytotoxicity against human k562 cells; type: functional; conditions: read-out: LC50 (the source's name); outline: as §2
[31] = tested on: Panel breast (Carcinoma cell lines); experiment: Antiproliferative activity against human Panel breast (6 Carcinoma cell lines) assessed as reduction in mean cell growth; type: functional; outline: as §1
[32] = tested on: Panel colon (Carcinoma cell lines); experiment: Antiproliferative activity against human Panel colon (7 Carcinoma cell lines) assessed as reduction in mean cell growth; type: functional; outline: as §1
HCT-15 [33] = experiment: Cytotoxicity against human HCT-15 cells; type: functional; conditions: read-out: LC50 (the source's name); outline: as §2
MDA-MB-468 [34] = experiment: Antiproliferative activity against human MDA-MB-468 cells assessed as total growth inhibition; type: functional; outline: as §1
HOP-92 [35] = experiment: Antiproliferative activity against human HOP-92 cells assessed as total growth inhibition; type: functional; outline: as §1
COLO 205 [36] = experiment: Cytotoxicity against human COLO 205 cells; type: functional; outline: as §2
K562 [37] = experiment: Antiproliferative activity against human K562 cells assessed as total growth inhibition; type: functional; outline: as §1
SK-MEL-5 [38] = experiment: Cytotoxicity against human SK-MEL-5 cells; type: functional; outline: as §2
SK-MEL-5 [39] = experiment: Antiproliferative activity against human SK-MEL-5 cells assessed as total growth inhibition; type: functional; outline: as §1
[40] = Antiproliferative activity against human Panel non-small cell lung cancer (8 Carcinoma cell lines) assessed as reduction in mean cell growth; type: functional; conditions: Non-small cell lung cancer cell line; outline: as §1
[41] = tested on: Panel CNS (Carcinoma cell lines); experiment: Antiproliferative activity against human Panel CNS (6 Carcinoma cell lines) assessed as reduction in mean cell growth; type: functional; outline: as §1
RXF 393 [42] = experiment: Antiproliferative activity against human RXF 393 cells assessed as total growth inhibition; type: functional; outline: as §1
[43] = tested on: Panel renal (Carcinoma cell lines); experiment: Antiproliferative activity against human Panel renal (8 Carcinoma cell lines) assessed as reduction in mean cell growth; type: functional; outline: as §1
NCI/ADR-RES [44] = experiment: Antiproliferative activity against human NCI/ADR-RES cells assessed as total growth inhibition; type: functional; outline: as §1
[45] = target: Mitogen-activated protein kinase 14 (Homo sapiens) (UniProt Q16539); experiment: Inhibition of MAPK14 (p38 alpha) (unknown origin) at 10 uM using […] as substrate incubated for 40 mins in presence of [gamma33P]ATP by scintillation counting based hotspot kinase assay relative to control
Sequence of Mitogen-activated protein kinase 14 (Homo sapiens) (Q16539 whole entry): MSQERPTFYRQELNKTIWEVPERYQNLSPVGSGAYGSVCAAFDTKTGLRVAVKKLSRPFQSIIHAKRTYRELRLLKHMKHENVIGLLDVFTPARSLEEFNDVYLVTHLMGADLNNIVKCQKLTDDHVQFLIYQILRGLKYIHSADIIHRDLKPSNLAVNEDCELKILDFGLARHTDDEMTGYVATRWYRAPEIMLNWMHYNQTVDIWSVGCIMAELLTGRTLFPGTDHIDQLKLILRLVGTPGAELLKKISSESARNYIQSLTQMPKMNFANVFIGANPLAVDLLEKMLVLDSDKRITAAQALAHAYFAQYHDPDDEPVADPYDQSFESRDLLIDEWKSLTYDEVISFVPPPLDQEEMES

Sequence of Tyrosine-protein kinase ABL1 (Homo sapiens) (P00519 whole entry): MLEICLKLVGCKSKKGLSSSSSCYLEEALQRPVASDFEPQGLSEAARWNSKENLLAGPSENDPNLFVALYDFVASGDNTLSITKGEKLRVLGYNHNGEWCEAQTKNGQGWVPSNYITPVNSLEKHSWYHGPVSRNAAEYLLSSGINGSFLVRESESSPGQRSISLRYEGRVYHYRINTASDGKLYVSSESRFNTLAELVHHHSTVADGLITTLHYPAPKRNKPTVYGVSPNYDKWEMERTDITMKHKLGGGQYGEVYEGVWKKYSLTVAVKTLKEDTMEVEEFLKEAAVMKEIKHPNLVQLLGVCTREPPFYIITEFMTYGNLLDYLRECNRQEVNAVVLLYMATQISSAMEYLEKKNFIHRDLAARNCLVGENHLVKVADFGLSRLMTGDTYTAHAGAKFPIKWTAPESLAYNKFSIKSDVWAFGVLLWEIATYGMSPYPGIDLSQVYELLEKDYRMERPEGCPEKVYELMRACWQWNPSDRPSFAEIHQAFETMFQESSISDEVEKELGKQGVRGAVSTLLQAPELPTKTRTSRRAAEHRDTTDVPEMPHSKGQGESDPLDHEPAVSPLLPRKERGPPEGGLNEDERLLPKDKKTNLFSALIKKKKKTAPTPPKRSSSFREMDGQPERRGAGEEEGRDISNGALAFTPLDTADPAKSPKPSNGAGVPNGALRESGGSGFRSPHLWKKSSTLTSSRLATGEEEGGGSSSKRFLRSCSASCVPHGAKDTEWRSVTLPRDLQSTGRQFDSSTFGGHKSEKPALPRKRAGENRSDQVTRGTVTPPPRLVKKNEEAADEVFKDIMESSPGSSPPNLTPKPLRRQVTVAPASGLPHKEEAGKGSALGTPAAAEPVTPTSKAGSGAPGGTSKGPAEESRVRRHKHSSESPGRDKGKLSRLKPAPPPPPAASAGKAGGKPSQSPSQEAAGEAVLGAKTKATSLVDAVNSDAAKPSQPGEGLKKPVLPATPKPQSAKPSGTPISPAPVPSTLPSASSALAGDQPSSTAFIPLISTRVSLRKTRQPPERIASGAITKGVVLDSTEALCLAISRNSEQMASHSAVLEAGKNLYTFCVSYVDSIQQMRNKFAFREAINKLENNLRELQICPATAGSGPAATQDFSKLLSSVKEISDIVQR
Sequence of Epidermal growth factor receptor (Homo sapiens) (P00533 whole entry): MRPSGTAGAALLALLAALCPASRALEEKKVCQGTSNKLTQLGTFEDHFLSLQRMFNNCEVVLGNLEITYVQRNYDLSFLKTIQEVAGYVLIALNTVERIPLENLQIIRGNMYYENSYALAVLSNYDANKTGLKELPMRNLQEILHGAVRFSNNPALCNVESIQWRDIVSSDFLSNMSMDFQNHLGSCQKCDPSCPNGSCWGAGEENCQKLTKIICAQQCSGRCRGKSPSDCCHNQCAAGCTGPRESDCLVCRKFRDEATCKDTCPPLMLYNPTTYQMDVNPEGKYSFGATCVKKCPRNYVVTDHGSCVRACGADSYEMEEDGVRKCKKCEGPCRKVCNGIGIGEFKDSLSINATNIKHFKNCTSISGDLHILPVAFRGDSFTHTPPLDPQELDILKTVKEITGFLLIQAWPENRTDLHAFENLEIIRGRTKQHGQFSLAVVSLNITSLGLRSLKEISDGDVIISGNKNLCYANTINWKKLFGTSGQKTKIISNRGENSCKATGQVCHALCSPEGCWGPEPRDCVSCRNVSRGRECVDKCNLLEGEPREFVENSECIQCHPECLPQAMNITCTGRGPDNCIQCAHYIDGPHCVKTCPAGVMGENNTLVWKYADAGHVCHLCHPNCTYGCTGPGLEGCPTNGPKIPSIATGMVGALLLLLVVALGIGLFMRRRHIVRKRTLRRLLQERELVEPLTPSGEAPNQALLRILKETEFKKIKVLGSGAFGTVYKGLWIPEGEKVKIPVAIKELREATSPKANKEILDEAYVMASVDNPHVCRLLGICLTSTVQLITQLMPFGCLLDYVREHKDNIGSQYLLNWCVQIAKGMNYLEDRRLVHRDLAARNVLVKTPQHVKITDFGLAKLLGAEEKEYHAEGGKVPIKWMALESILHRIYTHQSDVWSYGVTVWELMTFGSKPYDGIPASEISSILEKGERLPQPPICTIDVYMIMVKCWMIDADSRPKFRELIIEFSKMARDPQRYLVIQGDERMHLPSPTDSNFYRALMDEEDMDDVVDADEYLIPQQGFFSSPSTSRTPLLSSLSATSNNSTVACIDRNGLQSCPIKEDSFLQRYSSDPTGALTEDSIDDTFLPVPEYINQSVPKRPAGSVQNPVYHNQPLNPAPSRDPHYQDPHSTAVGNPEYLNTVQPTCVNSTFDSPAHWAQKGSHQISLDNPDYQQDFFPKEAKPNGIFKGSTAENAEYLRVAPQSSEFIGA
Sequence of Serine/threonine-protein kinase B-raf (Homo sapiens), P15056 [V600E] (P15056 whole entry V600E): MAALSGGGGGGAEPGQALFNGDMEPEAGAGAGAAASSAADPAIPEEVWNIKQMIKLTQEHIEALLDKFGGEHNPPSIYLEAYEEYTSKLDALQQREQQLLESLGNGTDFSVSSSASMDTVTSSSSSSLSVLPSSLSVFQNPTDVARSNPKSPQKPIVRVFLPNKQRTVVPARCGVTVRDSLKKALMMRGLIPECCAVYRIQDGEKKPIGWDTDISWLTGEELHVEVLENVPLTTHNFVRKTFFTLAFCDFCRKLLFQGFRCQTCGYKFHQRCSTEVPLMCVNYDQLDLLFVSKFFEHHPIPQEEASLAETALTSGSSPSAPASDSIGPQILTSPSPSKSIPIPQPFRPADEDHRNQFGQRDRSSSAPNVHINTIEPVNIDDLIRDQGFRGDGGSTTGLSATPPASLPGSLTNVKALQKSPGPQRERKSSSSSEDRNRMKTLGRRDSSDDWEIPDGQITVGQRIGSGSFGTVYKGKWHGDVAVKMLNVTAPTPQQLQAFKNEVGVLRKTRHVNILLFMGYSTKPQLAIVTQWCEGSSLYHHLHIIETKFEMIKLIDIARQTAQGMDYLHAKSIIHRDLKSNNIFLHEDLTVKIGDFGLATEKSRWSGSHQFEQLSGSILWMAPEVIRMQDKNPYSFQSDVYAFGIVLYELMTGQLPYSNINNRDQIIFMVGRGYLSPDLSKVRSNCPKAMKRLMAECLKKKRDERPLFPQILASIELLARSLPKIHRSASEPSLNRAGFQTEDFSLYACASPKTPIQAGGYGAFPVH
Sequence of Serine/threonine-protein kinase B-raf (Homo sapiens) (P15056 whole entry): as the sequence (P15056 whole entry V600E) above, with E600V counted along it
Sequence of RAF proto-oncogene serine/threonine-protein kinase (P04049 whole entry): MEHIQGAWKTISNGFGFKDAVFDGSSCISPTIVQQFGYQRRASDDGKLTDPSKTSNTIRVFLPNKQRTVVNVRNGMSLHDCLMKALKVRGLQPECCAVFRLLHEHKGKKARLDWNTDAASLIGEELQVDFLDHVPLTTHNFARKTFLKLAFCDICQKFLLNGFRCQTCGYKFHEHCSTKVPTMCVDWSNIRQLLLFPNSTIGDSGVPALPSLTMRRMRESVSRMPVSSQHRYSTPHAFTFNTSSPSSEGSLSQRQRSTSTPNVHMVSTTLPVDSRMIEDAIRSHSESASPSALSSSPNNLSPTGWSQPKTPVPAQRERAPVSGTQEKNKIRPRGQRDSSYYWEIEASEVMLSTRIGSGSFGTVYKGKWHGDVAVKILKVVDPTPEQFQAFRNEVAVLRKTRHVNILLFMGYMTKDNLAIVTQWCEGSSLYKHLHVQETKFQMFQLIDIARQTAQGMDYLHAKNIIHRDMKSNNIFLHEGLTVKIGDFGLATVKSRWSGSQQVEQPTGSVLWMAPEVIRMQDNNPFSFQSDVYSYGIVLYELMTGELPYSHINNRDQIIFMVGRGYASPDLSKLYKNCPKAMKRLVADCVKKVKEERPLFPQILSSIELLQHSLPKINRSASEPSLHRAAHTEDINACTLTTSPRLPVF

GI50 (K562 [1]): 3.69 µM | GI50 (HCT-15 [2]): 3.4 µM | GI50 (MDA-MB-468 [3]): 1.95 µM | GI50 (COLO 205 [4]): 3.33 µM | GI50 (PC-3 [5]): 3.18 µM | GI50 (SK-MEL-5 [8]): 1.54 µM
Structure (SMILES): COc1cccc(-c2nn(-c3ccccc3)cc2-c2ccnc(NCCCNC(=O)c3cccc(C(F)(F)F)c3)c2)c1
GI50 (NCI/ADR-RES [6]): 3.54 µM | GI50 (RXF 393 [7]): 2.2 µM | GI50 (SNB-75 [9]): 17 µM | GI50 (HOP-92 [10]): 2.48 µM

Structure (SMILES): COc1cccc(-c2nn(-c3ccccc3)cc2-c2ccnc(NCCNC(=O)Nc3cccc(C(F)(F)F)c3)c2)c1
inhibition [11]: 13.4% | LC50 (PC-3 [12]): 100 µM | GI50 [13]: 2.04 µM | GI50 (K562 [1]): 2.13 µM | inhibition [14]: 14% | GI50 (HCT-15 [2]): 1.7 µM | inhibition [15]: 36.2% | Activity [16]: >80% | GI50 [17]: 2.54 µM | GI50 [18]: 3.09 µM | inhibition [19]: -2.09% | inhibition [20]: 45.1% | GI50 (MDA-MB-468 [3]): 1.7 µM | GI50 (COLO 205 [4]): 1.88 µM | GI50 (PC-3 [5]): 2.02 µM | LC50 (HOP-92 [21]): 100 µM | LC50 (RXF 393 [22]): 25 µM | TGI (COLO 205 [23]): 3.34 µM | GI50 [24]: 1.91 µM | inhibition (Homo sapiens): 2.92% | TGI (SNB-75 [25]): 100 µM | GI50 (NCI/ADR-RES [6]): 2.22 µM | LC50 (NCI/ADR-RES [26]): 100 µM | TGI (PC-3 [27]): 15.7 µM | CC50 (SNB-75 [28]): 100 µM | TGI (HCT-15 [29]): 4.7 µM | CC50 (K562 [30]): 100 µM | GI50 [31]: 2.23 µM | GI50 [32]: 1.98 µM | CC50 (HCT-15 [33]): 100 µM | TGI (MDA-MB-468 [34]): 3.5 µM | GI50 (RXF 393 [7]): 1.53 µM | TGI (HOP-92 [35]): 7.65 µM | GI50 (SK-MEL-5 [8]): 1.73 µM | GI50 (SNB-75 [9]): 1.62 µM | LC50 (lethal concentration 50%) (COLO 205 [36]): 6.95 µM | TGI (K562 [37]): 100 µM | LC50 (SK-MEL-5 [38]): 7.82 µM | TGI (SK-MEL-5 [39]): 3.55 µM | GI50 [40]: 2.03 µM | GI50 [41]: 2.07 µM | GI50 (HOP-92 [10]): 1.46 µM | TGI (RXF 393 [42]): 4.63 µM | GI50 [43]: 2.14 µM | TGI (NCI/ADR-RES [44]): 5.75 µM

Structure (SMILES): O=C(NCCCNc1cc(-c2cn(-c3ccccc3)nc2-c2cccc(O)c2)ccn1)c1ccccc1
inhibition [11]: 16% | LC50 (PC-3 [12]): 100 µM | GI50 [13]: 1.62 µM | GI50 (K562 [1]): 0.75 µM | inhibition [14]: 10.8% | GI50 (HCT-15 [2]): 1.51 µM | inhibition [15]: 34.4% | Activity [16]: >80% | inhibition [45]: 74.5% | GI50 [17]: 4.17 µM | GI50 [18]: 3.69 µM | inhibition [19]: 3.72% | inhibition [20]: 39.6% | GI50 (MDA-MB-468 [3]): 1.38 µM | GI50 (COLO 205 [4]): 1.71 µM | GI50 (PC-3 [5]): 2.1 µM | LC50 (HOP-92 [21]): 100 µM | LC50 (RXF 393 [22]): 100 µM | TGI (COLO 205 [23]): 3.67 µM | GI50 [24]: 2.3 µM | inhibition (Homo sapiens): 9.61% | TGI (SNB-75 [25]): 46.9 µM | GI50 (NCI/ADR-RES [6]): 2.67 µM | LC50 (NCI/ADR-RES [26]): 100 µM | TGI (PC-3 [27]): 15.2 µM | CC50 (SNB-75 [28]): 100 µM | TGI (HCT-15 [29]): 5.12 µM | CC50 (K562 [30]): 100 µM | GI50 [31]: 2.13 µM | GI50 [32]: 2.3 µM | CC50 (HCT-15 [33]): 100 µM | TGI (MDA-MB-468 [34]): 3.36 µM | GI50 (RXF 393 [7]): 1.97 µM | TGI (HOP-92 [35]): 24.5 µM | GI50 (SK-MEL-5 [8]): 1.49 µM | GI50 (SNB-75 [9]): 1.68 µM | LC50 (lethal concentration 50%) (COLO 205 [36]): 7.88 µM | LC50 (SK-MEL-5 [38]): 6.54 µM | TGI (SK-MEL-5 [39]): 3.12 µM | GI50 [40]: 3.4 µM | GI50 [41]: 3.6 µM | GI50 (HOP-92 [10]): 1.7 µM | TGI (RXF 393 [42]): 6.2 µM | GI50 [43]: 3.63 µM | TGI (NCI/ADR-RES [44]): 9.79 µM
